{"source": "paper PMC3074116", "about": "(Translational stroke research, 2011)", "key": {"[1]": {"experiment": "Metabolic stability in rat microsomes", "assay_type": "in vitro ADME", "conditions": "1 μM; for metabolic stability (in words): male Sprague–Dawley rat microsomal preparation; for percent of parent remaining: HPLC/MS", "outline": "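Incubated at 1 μM for 30 min at 37°C with pooled liver microsomes from non-induced male Sprague–Dawley rats. Parent loss measured by HPLC-MS on a C18 column at 50°C (water/0.1% formic acid; acetonitrile/0.07% formic acid). Triplicate percent parent remaining; ranked low (100–65%), moderate (65–45%) or high (<45%) metabolism.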"}, "[2]": {"tested_on": "H4IIE cells", "experiment": "Lipid peroxidation measured as 8-isoprostane", "assay_type": "cell-based, rat", "conditions": "1–300 μM"}, "[3]": {"tested_on": "H4IIE cells", "conditions": "for Cell number (cell mass) TC50: 24-h exposure, n=7 replicates"}, "[4]": {"tested_on": "H4IIE cells", "experiment": "CTox ranking", "assay_type": "cell-based, rat", "conditions": "generated from TC50 values by proprietary algorithm"}, "[5]": {"tested_on": "rabbit embolic stroke model", "conditions": "cited from earlier work"}, "[6]": {"tested_on": "H4IIE cells", "conditions": "24-h exposure, GST leakage, n=3 replicates"}, "[7]": {"tested_on": "H4IIE cells", "experiment": "Intracellular glutathione", "assay_type": "cell-based, rat", "conditions": "for effect on intracellular GSH content: 1–300 μM; for GSH content TC50: 24-h exposure"}, "[8]": {"tested_on": "P-glycoprotein (PgP)", "experiment": "P-glycoprotein binding using the MTT assay with and without cyclosporin A", "conditions": "50 μM, 24-h exposure, n=7; for % Control (compound+CSA): with CSA; for % Control (compound): without CSA"}, "[9]": {"experiment": "Solubility in culture medium", "assay_type": "physicochemical", "conditions": "for soluble up to and including: culture medium with 10% bovine serum and 10% calf serum, 37°C"}, "[10]": {"tested_on": "HT22 cells", "conditions": "read-out: EC50 neuroprotection, glutamate (5 mM); cited from earlier work"}, "[11]": {"tested_on": "Cytochrome P450 1A1/2"}, "[12]": {"tested_on": "H4IIE cells", "conditions": "24-h exposure, n=7 replicates"}, "[13]": {"tested_on": "HT22 cells", "conditions": "cited from earlier work"}, "[14]": {"tested_on": "rat cognition assay", "conditions": "10 mg/kg by gavage; cited from earlier work"}, "[15]": {"conditions": "100 mg/kg single bolus injection"}}, "data": [{"smiles": "CC(C)(C)[N+]([O-])=Cc1ccc(S(=O)(=O)[O-])cc1S(=O)(=O)[O-].[Na+].[Na+]", "note": "[NXY-059, Disodium 4-[[(1,1,-dimethylethyl)imino]methyl]benzene-1,3-disulfonate N-oxide]", "values": [{"measurement": "metabolic stability (in words)", "setting": "[1]", "value": "very stable metabolically"}, {"measurement": "percent of parent remaining", "setting": "[1]; rat microsomes, 30 min at 37°C", "value": 93, "unit": "%"}, {"measurement": "effect on 8-isoprostane (lipid peroxidation)", "setting": "[2]", "value": "no effect"}, {"measurement": "Cell number (cell mass) TC50", "setting": "[3]", "value": ">300", "unit": "µM"}, {"measurement": "CTox value (sustained concentration expected to produce toxicity in a rat 14-day repeat dose study)", "setting": "[4]", "value": "> 300", "unit": "µM"}, {"measurement": "maximum therapeutic window", "setting": "[5]; time following embolization", "value": 1, "unit": "h"}, {"measurement": "MemTox TC50", "setting": "[6]", "value": ">300", "unit": "µM"}, {"measurement": "effect on intracellular GSH content", "setting": "[7]", "value": "no effect"}, {"measurement": "GSH content TC50", "setting": "[7]", "value": "> 300", "unit": "µM"}, {"measurement": "% Control (compound+CSA)", "setting": "[8]", "value": 93.6, "unit": "%"}, {"measurement": "% Control (compound)", "setting": "[8]", "value": 100.0, "unit": "%"}, {"measurement": "soluble up to and including", "setting": "[9]", "value": "≥ 300", "unit": "µM"}]}, {"smiles": "COc1cc(C=Cc2cc(/C=C/c3ccc(O)c(OC)c3)nn2-c2ccccc2)ccc1O", "note": "[CNB-001]", "values": [{"measurement": "metabolic stability (in words)", "setting": "[1]", "value": "metabolically unstable"}, {"measurement": "metabolism ranking", "setting": "[1]; rat microsomes, 30 min at 37°C", "value": "high (<45% as high)"}, {"measurement": "percent of parent remaining", "setting": "[1]; rat microsomes, 30 min at 37°C", "value": 42, "unit": "%"}, {"measurement": "effect on 8-isoprostane (lipid peroxidation)", "setting": "[2]", "value": "did not have any effect"}, {"measurement": "Cell number (cell mass) TC50", "setting": "[3]", "value": 88, "unit": "µM"}, {"measurement": "CTox value (sustained concentration expected to produce toxicity in a rat 14-day repeat dose study)", "setting": "[4]", "value": 42, "unit": "µM"}, {"measurement": "acute toxicity", "setting": "[5]; [15]", "value": "without any signs of acute toxicity"}, {"measurement": "behavior", "setting": "[5]; [15]", "value": "significant behavioral improvement"}, {"measurement": "MemTox TC50", "setting": "[6]", "value": 193, "unit": "µM"}, {"measurement": "EC50", "setting": "[10]", "value": 0.7, "unit": "µM"}, {"measurement": "GSH content TC50", "setting": "[7]", "value": 76, "unit": "µM"}, {"measurement": "concentration with apparent inhibition of EROD activity", "setting": "[11]; Fig. 2", "value": "above 10 μM"}, {"measurement": "IC50", "setting": "[11]; read-out: EROD activity inhibition IC50, H4IIE cells", "value": "~25", "unit": "µM"}, {"measurement": "% Control (compound+CSA)", "setting": "[8]", "value": 79.0, "unit": "%"}, {"measurement": "% Control (compound)", "setting": "[8]", "value": 79.9, "unit": "%"}, {"measurement": "MTT TC50", "setting": "[12]", "value": 131, "unit": "µM"}, {"measurement": "effect on GSH levels in HT22 cells", "setting": "[13]", "value": "no effect"}, {"measurement": "object recognition index", "setting": "[14]", "value": "significantly increased"}, {"measurement": "soluble up to and including", "setting": "[9]", "value": "≥ 100", "unit": "µM"}, {"measurement": "solubility at 300 μM", "setting": "[9]; culture medium, 300 μM", "value": "not completely soluble"}]}, {"smiles": "CC1=NN(c2ccccc2)C(=O)C1", "note": "[Radicut, 3-Methyl-1-phenyl-2-pyrazolin-5-one]", "values": [{"measurement": "metabolic stability (in words)", "setting": "[1]", "value": "metabolically unstable"}, {"measurement": "percent of parent remaining", "setting": "[1]; rat microsomes, 30 min at 37°C", "value": 28, "unit": "%"}, {"measurement": "effect on 8-isoprostane (lipid peroxidation)", "setting": "[2]", "value": "no effect"}, {"measurement": "Cell number (cell mass) TC50", "setting": "[3]", "value": ">300", "unit": "µM"}, {"measurement": "decrease in cell proliferation", "setting": "[3]; 300-μM exposure", "value": 30, "unit": "%"}, {"measurement": "CTox value (sustained concentration expected to produce toxicity in a rat 14-day repeat dose study)", "setting": "[4]", "value": "> 300", "unit": "µM"}, {"measurement": "time of administration following embolization at which still active", "setting": "[5]", "value": 3, "unit": "h"}, {"measurement": "MemTox TC50", "setting": "[6]", "value": ">300", "unit": "µM"}, {"measurement": "effect on intracellular GSH content", "setting": "[7]", "value": "no effect"}, {"measurement": "GSH content TC50", "setting": "[7]", "value": "> 300", "unit": "µM"}, {"measurement": "% Control (compound+CSA)", "setting": "[8]", "value": 94.8, "unit": "%"}, {"measurement": "% Control (compound)", "setting": "[8]", "value": 95.9, "unit": "%"}, {"measurement": "solubility", "setting": "[9]", "value": "≥ 300", "unit": "µM"}]}]}
